From ChEMBL document CHEMBL3407343, “Functionalized tetrahydro-1H-pyrido[4,3-b]indoles: a novel chemotype with Sirtuin 2 inhibitory activity” (Eur J Med Chem, 2015)
≈ marks a conversion by molar mass, not a printed value. Calls of active or inactive are those of the source. The calls are words filed in the database; no cut-off is given here.

What was measured:
[1] = target: T1, NAD-dependent protein deacetylase sirtuin-1 (Homo sapiens) (UniProt Q96EB6); test: Inhibition of human recombinant SIRT1 assessed as deacetylation of N-acetyl lysine residue in p53 (317 to 320) at 10 uM after 30 mins by luciferase-mediated luminescence assay relative to control
T1 sequence (whole entry): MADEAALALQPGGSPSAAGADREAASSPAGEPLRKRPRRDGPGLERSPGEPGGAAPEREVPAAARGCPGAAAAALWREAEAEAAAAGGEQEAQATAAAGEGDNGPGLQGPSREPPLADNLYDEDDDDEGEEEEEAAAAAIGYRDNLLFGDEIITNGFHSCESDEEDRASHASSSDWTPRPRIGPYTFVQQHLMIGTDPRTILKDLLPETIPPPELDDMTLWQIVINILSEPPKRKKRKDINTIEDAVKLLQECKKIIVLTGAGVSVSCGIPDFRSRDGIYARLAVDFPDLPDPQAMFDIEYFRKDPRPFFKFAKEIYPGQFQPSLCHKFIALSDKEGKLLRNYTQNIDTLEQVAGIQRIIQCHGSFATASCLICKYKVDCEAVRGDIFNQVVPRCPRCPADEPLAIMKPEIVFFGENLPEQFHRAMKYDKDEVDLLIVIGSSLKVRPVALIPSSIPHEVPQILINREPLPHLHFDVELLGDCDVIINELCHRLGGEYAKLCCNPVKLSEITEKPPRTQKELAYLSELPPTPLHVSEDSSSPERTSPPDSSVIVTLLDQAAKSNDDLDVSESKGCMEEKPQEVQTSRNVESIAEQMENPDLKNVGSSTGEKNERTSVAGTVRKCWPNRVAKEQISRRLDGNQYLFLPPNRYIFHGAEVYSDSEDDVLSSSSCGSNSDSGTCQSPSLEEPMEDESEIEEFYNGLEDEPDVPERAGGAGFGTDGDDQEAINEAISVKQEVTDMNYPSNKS
In short: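 Recombinant human SIRT1 at 0.1 unit/well, with the enzyme amount chosen from the mid-linear range of a signal-to-noise titration, in Sirt-Glo buffer. Serially diluted inhibitor in DMSO covers a 10^3-fold range, with 2.5% DMSO final. The single-point screen is at a fixed 10 µM. Enzyme and inhibitor were agitated 30 min at 25 °C, then Sirt-Glo reagent added and shaken another 30 min at 25 °C before luminescence was read. Activity is % of the enzyme-only control after blank subtraction. IC50 comes from a sigmoidal fit of % activity against log concentration, run in triplicate across ≥2 independent experiments.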

[2] = target: T2, NAD-dependent protein deacetylase sirtuin-2 (Homo sapiens, UniProt Q8IXJ6); test: Inhibition of human recombinant SIRT2 assessed as deacetylation of N-acetyl lysine residue in p53 (317 to 320) after 30 mins by luciferase-mediated luminescence assay
T2 sequence (Q8IXJ6 whole entry): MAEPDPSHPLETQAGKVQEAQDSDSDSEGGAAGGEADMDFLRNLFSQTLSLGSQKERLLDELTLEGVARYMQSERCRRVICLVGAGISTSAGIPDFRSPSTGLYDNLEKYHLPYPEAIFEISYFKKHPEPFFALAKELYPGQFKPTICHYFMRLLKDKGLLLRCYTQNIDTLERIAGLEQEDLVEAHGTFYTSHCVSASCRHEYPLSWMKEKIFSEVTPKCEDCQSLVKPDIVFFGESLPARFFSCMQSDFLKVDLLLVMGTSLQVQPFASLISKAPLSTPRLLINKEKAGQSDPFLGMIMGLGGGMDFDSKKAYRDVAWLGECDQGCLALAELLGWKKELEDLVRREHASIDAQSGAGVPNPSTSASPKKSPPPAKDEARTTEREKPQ

[3] = organism: Homo sapiens; test: Inhibition of protease (unknown origin) using deacetylated peptide as substrate assessed as luminescence at 100 uM after 30 mins relative to control; parameters: scale not given: the % may be the effect or the level left
[4] = Inhibition of luciferase (unknown origin) using deacetylated peptide as substrate assessed as luminescence at 100 uM after 30 mins relative to control; parameters: scale not given: the % may be the effect or the level left
[5] = Cytotoxicity against human IMR90 cells assessed as cell viability after 72 hrs by MTS assay; type: cell-based; conditions: IMR-90, 72 h
[6] = Solubility of the compound in phosphate buffer at pH 7.4 at 25 degC by turbimetric method; type: physicochemical
In short: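 Turbidimetric solubility. Compound from DMSO stock was added to phosphate buffer pH 7.4 at 1–50 µM final, with 1% v/v DMSO. Plate shaken 30 min at 25 °C and absorbance read at 620 nm. Solubility is assigned to the concentration range where absorbance rises two-fold or more, from 3 separate determinations.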

[7] = target: T3, NAD-dependent protein deacetylase sirtuin-2 (Homo sapiens) (UniProt Q8IXJ6); test: (§1) Non-competitive inhibition of human recombinant SIRT2 using Z-QPK(Me)2K(Ac) as substrate assessed as decrease in maximal enzyme activity preincubated for 60 mins followed by substrate addition measured after 30 mins by double-reciprocal plot analysis in presence of 5 mM NAD+
T3 sequence (whole entry): T2 sequence (Q8IXJ6 whole entry)
In short: (§2)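 Recombinant human SIRT2 at 0.2 unit/well, preincubated 60 min at 25 °C (400 rpm) with inhibitor at four levels including zero, 2.5% DMSO. Detection reagent (acetylated Z-QPK(Me)2K(Ac)-aminoluciferin, NAD and developer) was premixed 60 min at 37 °C, added, and incubated 30 min at 25 °C before luminescence was read. For line 17, substrate was varied (4.12–333.3 µM) at fixed NAD. For line 16, NAD was varied (four levels) at 38.5 µM substrate. Double-reciprocal plots were made, and their slopes replotted against inhibitor concentration for apparent Ki.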

[8] = target: T2, NAD-dependent protein deacetylase sirtuin-2; test: as §1; conditions: read-out: Ki(app); in short: as §2
[9] = system: HepG2; test: Growth inhibition of human HepG2 cells after 72 hrs by MTS assay; type: functional, cell-based; conditions: HepG2, 72 h
In short: (§3)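 Cells in DMEM with 10% heat-treated FBS and penicillin/streptomycin, subcultured at 85–90% confluence and used within 15 passages. Seeded 2500 cells/well and grown 24 h, then compound was added (0.5% v/v DMSO final) for 72 h at 37 °C, 5% CO2. MTS was added for 4 h in the dark and absorbance read at 490 nm. Viability is corrected for compound and vehicle blanks.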

[10] = system: MDA-MB-231; test: Growth inhibition of human MDA-MB-231 cells after 72 hrs by MTS assay; type: functional, cell-based; conditions: MDA-MB-231, 72 h; in short: as §3
[11] = target: T3, NAD-dependent protein deacetylase sirtuin-2 (Homo sapiens); test: (§4) Non-competitive inhibition of human recombinant SIRT2 using Z-QPK(Me)2K(Ac) as substrate assessed as decrease in maximal enzyme activity preincubated for 60 mins followed by substrate addition measured after 30 mins by double-reciprocal plot analysis in presence of 185 to 5000 uM NAD+; in short: as §2
[12] = target: T2, NAD-dependent protein deacetylase sirtuin-2; test: as §4; conditions: read-out: Ki(app); in short: as §2
[13] = target: T3, NAD-dependent protein deacetylase sirtuin-2 (Homo sapiens); test: Inhibition of SIRT2 in human MDA-MB-231 cells assessed as increase in acetylated p53 at Lys382 and alpha-tubulin level at 2 to 4 uM after 24 hrs by Western blot analysis; type: cell-based
In short: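 Cells seeded at 50,000 cells/mL in high-glucose DMEM containing compound (0.5% v/v DMSO) and incubated at 37 °C, 5% CO2: HepG2 6 h, MDA-MB-231 24 h. Washed cells were lysed on ice ≥20 min in Tris/NaCl/EDTA/Triton buffer with protease and phosphatase inhibitors, then protein measured by Bradford. SDS-PAGE blots were probed overnight at 4 °C with primary antibodies and detected by HRP/ECL, with re-probing after stripping. Each blot was repeated ≥3 times.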

`CCCCCCCCn1c2c(c3cc(-c4ccc(S(C)(=O)=O)cc4)ccc31)CNCC2` gave an inhibition [1] of 48.5%, an IC50 [2] of 3800 nM and an Activity [3] of 94.3%. For the same molecule, the Activity [4] was 94.3%, the IC50 [5] was 2720 nM and the solubility kinetic [6] was 3.1 µM (≈ 1.36 µg/mL). The inhibition [7] was “Dose-dependent effect”, the Ki [8] was 2280 nM and the IC50 [9] was 2100 nM. The IC50 [10] was 2100 nM, the inhibition [11] was “Dose-dependent effect” and the Ki [12] was 3700 nM. For the same molecule, the inhibition [13] was “Active”.
